Results from ChEMBL document CHEMBL5058577, “EUbOPEN Chemogenomics Library 2 (Multiplex)” (2022).

Tested on: U2OS
Assay: Multiplex assay against U2OS
Type: toxicity, cell-based
Settings: human
Outline: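 Four dyes were applied at seeding to live cells: Hoechst33342, BioTracker Green Microtubule Cytoskeleton Dye, MitoTracker Red and Annexin V Alexa Fluor 680. Imaging after compound addition used a CQ1 microscope at 37°C and 5% CO2. CellPathfinder machine-learning gating then sorted cells into Hoechst high-intensity objects or normal cells, normal cells into healthy, pyknosed or fragmented nuclei, and pyknosed cells into mitotic or apoptotic, with tubulin, mitochondrial-mass and membrane-permeability phenotypes given as per cents of healthy-nucleus cells.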

[1] = 12 h, 1 µM, compound concentration 1 uM, replicate 1
[2] = 12 h, 1 µM, compound concentration 1 uM, replicate 2
[3] = 12 h, 10 µM, compound concentration 10 uM, replicate 1
[4] = 12 h, 10 µM, compound concentration 10 uM, replicate 2
[5] = 24 h, 1 µM, compound concentration 1 uM, replicate 1
[6] = 24 h, 1 µM, compound concentration 1 uM, replicate 2
[7] = 24 h, 10 µM, compound concentration 10 uM, replicate 1
[8] = 24 h, 10 µM, compound concentration 10 uM, replicate 2
[9] = 48 h, 1 µM, compound concentration 1 uM, replicate 1
[10] = 48 h, 1 µM, compound concentration 1 uM, replicate 2
[11] = 48 h, 10 µM, compound concentration 10 uM, replicate 1
[12] = 48 h, 10 µM, compound concentration 10 uM, replicate 2

Q: How did the “Population Apoptotic (%)” value [1] turn out when `CN1CCN(c2ccc(Nc3c4ccccc4nc4ccccc34)cc2)CC1.Cl.Cl.O` was run?
A: Its value is 100%.

Q: And the “Population Fragmented Nuclei (%)” value [1]?
A: Its value is 25%.

Q: And the “Population Healthy Nuclei (%)” value [1]?
A: Its value is 65%.

Q: And the “Population Hoechst High Intensity Objects (%)” value [1]?
A: Its value is 0%.

Q: What about the “Population Membrane Permeable-Phenotype (%)” value [1] of the same compound?
A: Its value is 19%.

Q: And the “Population Mitochondria Different-Phenotype (%)” value [1]?
A: The value was 7%.

Q: What about the “Population Mitotic Cells (%)” value [1] of the same compound?
A: Its value is 0%.

Q: And the “Population Normal (%)” value [1]?
A: The value was 99%.

Q: What about the “Population Pyknosed Nuclei (%)” value [1] of the same compound?
A: Its value is 8%.

Q: And the “Population Tubulin-Different-Phenotype (%)” value [1]?
A: The value was 17%.

Q: What about the “Total Cell Count” value [1] of the same compound?
A: The value was 193.

Q: What about the “Population Apoptotic (%)” value [2] of the same compound?
A: The value was 87%.

Q: What about the “Population Fragmented Nuclei (%)” value [2] of the same compound?
A: The value was 23%.

Q: And the “Population Healthy Nuclei (%)” value [2]?
A: The value was 69%.

Q: What about the “Population Membrane Permeable-Phenotype (%)” value [2] of the same compound?
A: The value was 14%.

Q: And the “Population Mitochondria Different-Phenotype (%)” value [2]?
A: The value was 13%.

Q: And the “Population Mitotic Cells (%)” value [2]?
A: Its value is 12%.

Q: What about the “Population Normal (%)” value [2] of the same compound?
A: The value was 100%.

Q: What about the “Population Pyknosed Nuclei (%)” value [2] of the same compound?
A: Its value is 7%.

Q: And the “Population Tubulin-Different-Phenotype (%)” value [2]?
A: The value was 13%.

Q: And the “Total Cell Count” value [2]?
A: The value was 107.

Q: What about the “Population Apoptotic (%)” value [3] of the same compound?
A: The value was 93%.

Q: What about the “Population Fragmented Nuclei (%)” value [3] of the same compound?
A: Its value is 54%.

Q: And the “Population Healthy Nuclei (%)” value [3]?
A: Its value is 38%.

Q: And the “Population Hoechst High Intensity Objects (%)” value [3]?
A: The value was 0%.

Q: And the “Population Membrane Permeable-Phenotype (%)” value [3]?
A: Its value is 65%.

Q: What about the “Population Mitochondria Different-Phenotype (%)” value [3] of the same compound?
A: Its value is 95%.

Q: And the “Population Mitotic Cells (%)” value [3]?
A: Its value is 6%.

Q: What about the “Population Normal (%)” value [3] of the same compound?
A: Its value is 99%.

Q: What about the “Population Pyknosed Nuclei (%)” value [3] of the same compound?
A: Its value is 7%.

Q: And the “Population Tubulin-Different-Phenotype (%)” value [3]?
A: The value was 82%.

Q: What about the “Total Cell Count” value [3] of the same compound?
A: Its value is 213.

Q: And the “Population Apoptotic (%)” value [4]?
A: The value was 100%.

Q: And the “Population Fragmented Nuclei (%)” value [4]?
A: The value was 62%.

Q: What about the “Population Healthy Nuclei (%)” value [4] of the same compound?
A: The value was 31%.

Q: What about the “Population Hoechst High Intensity Objects (%)” value [4] of the same compound?
A: Its value is 2%.

Q: And the “Population Membrane Permeable-Phenotype (%)” value [4]?
A: Its value is 70%.

Q: What about the “Population Mitochondria Different-Phenotype (%)” value [4] of the same compound?
A: The value was 100%.

Q: And the “Population Mitotic Cells (%)” value [4]?
A: The value was 0%.

Q: And the “Population Normal (%)” value [4]?
A: Its value is 97%.

Q: And the “Population Pyknosed Nuclei (%)” value [4]?
A: Its value is 6%.

Q: What about the “Population Tubulin-Different-Phenotype (%)” value [4] of the same compound?
A: Its value is 85%.

Q: And the “Total Cell Count” value [4]?
A: The value was 132.

Q: And the “Population Apoptotic (%)” value [5]?
A: The value was 92%.

Q: What about the “Population Fragmented Nuclei (%)” value [5] of the same compound?
A: The value was 28%.

Q: And the “Population Healthy Nuclei (%)” value [5]?
A: Its value is 64%.

Q: What about the “Population Hoechst High Intensity Objects (%)” value [5] of the same compound?
A: Its value is 1%.

Q: What about the “Population Membrane Permeable-Phenotype (%)” value [5] of the same compound?
A: Its value is 10%.

Q: What about the “Population Mitochondria Different-Phenotype (%)” value [5] of the same compound?
A: Its value is 6%.

Q: And the “Population Mitotic Cells (%)” value [5]?
A: The value was 7%.

Q: And the “Population Normal (%)” value [5]?
A: Its value is 98%.

Q: And the “Population Pyknosed Nuclei (%)” value [5]?
A: The value was 6%.

Q: What about the “Population Tubulin-Different-Phenotype (%)” value [5] of the same compound?
A: Its value is 7%.

Q: What about the “Total Cell Count” value [5] of the same compound?
A: Its value is 200.

Q: What about the “Population Apoptotic (%)” value [6] of the same compound?
A: Its value is 100%.

Q: And the “Population Fragmented Nuclei (%)” value [6]?
A: Its value is 29%.

Q: And the “Population Healthy Nuclei (%)” value [6]?
A: The value was 60%.

Q: What about the “Population Hoechst High Intensity Objects (%)” value [6] of the same compound?
A: Its value is 4%.

Q: And the “Population Membrane Permeable-Phenotype (%)” value [6]?
A: The value was 5%.

Q: And the “Population Mitochondria Different-Phenotype (%)” value [6]?
A: The value was 12%.

Q: What about the “Population Mitotic Cells (%)” value [6] of the same compound?
A: The value was 0%.

Q: And the “Population Normal (%)” value [6]?
A: Its value is 95%.

Q: What about the “Population Pyknosed Nuclei (%)” value [6] of the same compound?
A: The value was 10%.

Q: And the “Population Tubulin-Different-Phenotype (%)” value [6]?
A: Its value is 6%.

Q: And the “Total Cell Count” value [6]?
A: Its value is 124.

Q: What about the “Population Apoptotic (%)” value [7] of the same compound?
A: Its value is 100%.

Q: And the “Population Fragmented Nuclei (%)” value [7]?
A: Its value is 46%.

Q: What about the “Population Healthy Nuclei (%)” value [7] of the same compound?
A: The value was 42%.

Q: What about the “Population Hoechst High Intensity Objects (%)” value [7] of the same compound?
A: Its value is 4%.

Q: What about the “Population Membrane Permeable-Phenotype (%)” value [7] of the same compound?
A: Its value is 85%.

Q: What about the “Population Mitochondria Different-Phenotype (%)” value [7] of the same compound?
A: The value was 96%.

Q: And the “Population Mitotic Cells (%)” value [7]?
A: The value was 0%.

Q: And the “Population Normal (%)” value [7]?
A: Its value is 95%.

Q: And the “Population Pyknosed Nuclei (%)” value [7]?
A: The value was 11%.

Q: And the “Population Tubulin-Different-Phenotype (%)” value [7]?
A: Its value is 90%.

Q: And the “Total Cell Count” value [7]?
A: Its value is 205.

Q: And the “Population Apoptotic (%)” value [8]?
A: The value was 90%.

Q: What about the “Population Fragmented Nuclei (%)” value [8] of the same compound?
A: Its value is 69%.

Q: What about the “Population Healthy Nuclei (%)” value [8] of the same compound?
A: The value was 23%.

Q: And the “Population Hoechst High Intensity Objects (%)” value [8]?
A: The value was 10%.

Q: And the “Population Membrane Permeable-Phenotype (%)” value [8]?
A: Its value is 96%.

Q: What about the “Population Mitochondria Different-Phenotype (%)” value [8] of the same compound?
A: The value was 100%.

Q: And the “Population Mitotic Cells (%)” value [8]?
A: The value was 10%.

Q: What about the “Population Normal (%)” value [8] of the same compound?
A: Its value is 89%.

Q: What about the “Population Pyknosed Nuclei (%)” value [8] of the same compound?
A: The value was 7%.

Q: What about the “Population Tubulin-Different-Phenotype (%)” value [8] of the same compound?
A: The value was 100%.

Q: What about the “Total Cell Count” value [8] of the same compound?
A: Its value is 148.

Q: And the “Population Apoptotic (%)” value [9]?
A: Its value is 87%.

Q: What about the “Population Fragmented Nuclei (%)” value [9] of the same compound?
A: The value was 36%.

Q: And the “Population Healthy Nuclei (%)” value [9]?
A: Its value is 52%.

Q: What about the “Population Hoechst High Intensity Objects (%)” value [9] of the same compound?
A: The value was 4%.

Q: And the “Population Membrane Permeable-Phenotype (%)” value [9]?
A: The value was 6%.

Q: And the “Population Mitochondria Different-Phenotype (%)” value [9]?
A: The value was 4%.

Q: What about the “Population Mitotic Cells (%)” value [9] of the same compound?
A: Its value is 12%.

Q: And the “Population Normal (%)” value [9]?
A: The value was 95%.

Q: And the “Population Pyknosed Nuclei (%)” value [9]?
A: The value was 10%.

Q: And the “Population Tubulin-Different-Phenotype (%)” value [9]?
A: Its value is 3%.

Q: And the “Total Cell Count” value [9]?
A: The value was 231.

Q: And the “Population Apoptotic (%)” value [10]?
A: Its value is 100%.

Q: What about the “Population Fragmented Nuclei (%)” value [10] of the same compound?
A: The value was 40%.

Q: And the “Population Healthy Nuclei (%)” value [10]?
A: The value was 47%.

Q: What about the “Population Hoechst High Intensity Objects (%)” value [10] of the same compound?
A: Its value is 5%.

Q: What about the “Population Membrane Permeable-Phenotype (%)” value [10] of the same compound?
A: Its value is 19%.

Q: What about the “Population Mitochondria Different-Phenotype (%)” value [10] of the same compound?
A: Its value is 7%.

Q: And the “Population Mitotic Cells (%)” value [10]?
A: The value was 0%.

Q: What about the “Population Normal (%)” value [10] of the same compound?
A: Its value is 94%.

Q: And the “Population Pyknosed Nuclei (%)” value [10]?
A: The value was 12%.

Q: What about the “Population Tubulin-Different-Phenotype (%)” value [10] of the same compound?
A: The value was 9%.

Q: What about the “Total Cell Count” value [10] of the same compound?
A: Its value is 147.

Q: And the “Population Apoptotic (%)” value [11]?
A: The value was 96%.

Q: And the “Population Fragmented Nuclei (%)” value [11]?
A: The value was 53%.

Q: What about the “Population Healthy Nuclei (%)” value [11] of the same compound?
A: The value was 30%.

Q: What about the “Population Hoechst High Intensity Objects (%)” value [11] of the same compound?
A: Its value is 18%.

Q: What about the “Population Membrane Permeable-Phenotype (%)” value [11] of the same compound?
A: Its value is 91%.

Q: What about the “Population Mitochondria Different-Phenotype (%)” value [11] of the same compound?
A: The value was 90%.

Q: What about the “Population Mitotic Cells (%)” value [11] of the same compound?
A: The value was 3%.

Q: What about the “Population Normal (%)” value [11] of the same compound?
A: The value was 81%.

Q: What about the “Population Pyknosed Nuclei (%)” value [11] of the same compound?
A: The value was 15%.

Q: And the “Population Tubulin-Different-Phenotype (%)” value [11]?
A: Its value is 93%.

Q: What about the “Total Cell Count” value [11] of the same compound?
A: The value was 243.

Q: What about the “Population Apoptotic (%)” value [12] of the same compound?
A: The value was 100%.

Q: And the “Population Fragmented Nuclei (%)” value [12]?
A: Its value is 76%.

Q: What about the “Population Healthy Nuclei (%)” value [12] of the same compound?
A: The value was 19%.

Q: And the “Population Hoechst High Intensity Objects (%)” value [12]?
A: Its value is 15%.

Q: And the “Population Membrane Permeable-Phenotype (%)” value [12]?
A: The value was 100%.

Q: What about the “Population Mitochondria Different-Phenotype (%)” value [12] of the same compound?
A: Its value is 96%.

Q: And the “Population Mitotic Cells (%)” value [12]?
A: The value was 0%.

Q: And the “Population Normal (%)” value [12]?
A: Its value is 84%.

Q: And the “Population Pyknosed Nuclei (%)” value [12]?
A: The value was 4%.

Q: What about the “Population Tubulin-Different-Phenotype (%)” value [12] of the same compound?
A: The value was 100%.

Q: What about the “Total Cell Count” value [12] of the same compound?
A: Its value is 173.
